Measured values from ChEMBL document CHEMBL3588807, “Cytotoxic Indolocarbazoles from Actinomadura melliaura ATCC 39691” (J Nat Prod, 2015).
Calls of active or inactive are those of the source. No cut-off for these calls is given here.

Tests used:
Micrococcus luteus [1] = assay: Antimicrobial activity against Micrococcus luteus NRRL B-287 assessed as inhibition of microbial growth incubated for 16 to 48 hrs; format: functional
In short: (§1)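 MIC determined in triplicate against bacterial and yeast strains. Bacterial MICs were read after 16–48 h of incubation and the Saccharomyces cerevisiae MIC after 24 h. Procedure otherwise follows an earlier report.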

PC-3 [2] = assay: Cytotoxic activity against human PC3 cells assessed as cell viability at 10 uM incubated for 72 hrs; format: functional; conditions: PC-3, 72 h, read-out: Activity
In short: (§2)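 Single-dose viability screen at 10 μM, run in triplicate, on human cancer cell lines.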

A549 [3] = assay: Cytotoxic activity against human A549 cells assessed as cell viability at 10 uM incubated for 72 hrs; format: functional; conditions: A549, 72 h, read-out: Activity; in short: as §2
Salmonella enterica = assay: Antimicrobial activity against Salmonella enterica ATCC 10708 assessed as inhibition of microbial growth up to 60 uM incubated for 16 to 48 hrs; format: functional, organism-based; in short: as §1
PC-3 [4] = assay: Cytotoxic activity against human PC3 cells assessed as reduction in cell viability incubated for 72 hrs; format: functional, cell-based; conditions: PC-3, 72 h
In short: (§3)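 IC50 determined from viability over 0.03 to 100 000 nM, run in triplicate, on human cancer cell lines.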

[5] = Cytotoxic activity against human U118MG cells assessed as reduction in cell viability incubated for 72 hrs; format: functional, cell-based; conditions: U-118-MG; in short: as §3
Escherichia coli = assay: Antimicrobial activity against Escherichia coli NRRL B-3708 assessed as inhibition of microbial growth up to 60 uM incubated for 16 to 48 hrs; format: functional, organism-based; in short: as §1
Saccharomyces cerevisiae [6] = assay: Antimicrobial activity against Saccharomyces cerevisiae ATCC 204508 assessed as inhibition of microbial growth incubated for 24 hrs; format: functional; conditions: ATCC 204508, 24 h; in short: as §1
[7] = test system: Mycolicibacterium smegmatis; assay: Antimicrobial activity against Mycobacterium smegmatis ATCC 14468 assessed as inhibition of microbial growth incubated for 16 to 48 hrs; format: functional; in short: as §1
Staphylococcus aureus [8] = assay: Antimicrobial activity against Staphylococcus aureus ATCC 6538 assessed as inhibition of microbial growth incubated for 16 to 48 hrs; format: functional; in short: as §1
[9] = Cytotoxic activity against human U118MG cells assessed as cell viability at 10 uM incubated for 72 hrs; format: functional; conditions: U-118-MG, read-out: Activity; in short: as §2
A549 [10] = assay: Cytotoxic activity against human A549 cells assessed as reduction in cell viability incubated for 72 hrs; format: functional, cell-based; conditions: A549, 72 h; in short: as §3
Staphylococcus aureus [11] = assay: Antimicrobial activity against Staphylococcus aureus ATCC 6538 assessed as inhibition of microbial growth up to 60 uM incubated for 16 to 48 hrs; format: functional, organism-based; in short: as §1
[12] = test system: Mycolicibacterium smegmatis; assay: Antimicrobial activity against Mycobacterium smegmatis ATCC 14468 assessed as inhibition of microbial growth up to 120 uM incubated for 16 to 48 hrs; format: functional, organism-based; in short: as §1
Micrococcus luteus [13] = assay: Antimicrobial activity against Micrococcus luteus NRRL B-287 assessed as inhibition of microbial growth up to 60 uM incubated for 16 to 48 hrs; format: functional, organism-based; in short: as §1
Saccharomyces cerevisiae [14] = assay: Antimicrobial activity against Saccharomyces cerevisiae ATCC 204508 assessed as inhibition of microbial growth up to 60 uM incubated for 24 hrs; format: functional, organism-based; in short: as §1

| Structure (SMILES) | MIC (Micrococcus luteus [1]) [µM] | MIC (Saccharomyces cerevisiae [6]) [µM] | MIC [7] [µM] | MIC (Staphylococcus aureus [8]) [µM] | viability at 10 µM (PC-3 [2]) [%] | viability at 10 µM (A549 [3]) [%] | growth inhibition (GI) (Salmonella enterica) | IC50 (PC-3 [4]) [nM] | IC50 [5] [nM] | growth inhibition (GI) (Escherichia coli) | viability at 10 µM [9] [%] | IC50 (A549 [10]) [nM] | growth inhibition (GI) (Staphylococcus aureus [11]) | growth inhibition (GI) [12] | growth inhibition (GI) (Micrococcus luteus [13]) | growth inhibition (GI) (Saccharomyces cerevisiae [14]) |
| --- | --- | --- | --- | --- | --- | --- | --- | --- | --- | --- | --- | --- | --- | --- | --- | --- |
| CN[C@H]1CO[C@@H](OC[C@H]2O[C@@H](n3c4c(Cl)cccc4c4c5c(c6c7ccccc7[nH]c6c43)C(=O)NC5=O)[C@H](O)[C@@H](O)[C@@H]2OC)C[C@@H]1O | 7.5 | > 60 | 120 | 7.5 | 39 | 19.9 | inactive | 45.8 | 47.3 | inactive | 31.3 | 69.6 | – | – | – | – |
| CN1C(=O)c2c(c3c4cccc(Cl)c4[nH]c3c3[nH]c4ccccc4c23)C1=O | – | – | – | – | 155 | 164 | inactive | – | – | inactive | 186 | – | inactive | inactive | inactive | inactive |
| CO[C@H]1[C@H](O)[C@@H](O)[C@H](n2c3c(Cl)cccc3c3c4c(c5c6ccccc6[nH]c5c32)C(=O)N(C)C4=O)O[C@@H]1CO | – | – | – | – | 69 | 47.4 | inactive | – | – | inactive | 40.5 | – | inactive | inactive | inactive | inactive |
| O=C1NC(=O)c2c1c1c3ccccc3[nH]c1c1c2c2ccccc2n1[C@@H]1O[C@H](CO)[C@@H](O)[C@H](O)[C@H]1O | – | – | – | – | 47.7 | 32.6 | inactive | – | – | inactive | 53.6 | – | inactive | inactive | inactive | inactive |

Now from value to compound, other results behind:

| MIC (Micrococcus luteus [1]) [µM] | MIC (Saccharomyces cerevisiae [6]) [µM] | MIC [7] [µM] | MIC (Staphylococcus aureus [8]) [µM] | Structure (SMILES) | viability at 10 µM (PC-3 [2]) [%] | viability at 10 µM (A549 [3]) [%] | growth inhibition (GI) (Salmonella enterica) | IC50 (PC-3 [4]) [nM] | IC50 [5] [nM] | growth inhibition (GI) (Escherichia coli) | viability at 10 µM [9] [%] | IC50 (A549 [10]) [nM] | growth inhibition (GI) (Staphylococcus aureus [11]) | growth inhibition (GI) [12] | growth inhibition (GI) (Micrococcus luteus [13]) | growth inhibition (GI) (Saccharomyces cerevisiae [14]) |
| --- | --- | --- | --- | --- | --- | --- | --- | --- | --- | --- | --- | --- | --- | --- | --- | --- |
| 15 | > 60 | > 120 | 7.5 | CO[C@H]1[C@H](O)[C@@H](O)[C@H](n2c3ccccc3c3c4c(c5c6ccccc6[nH]c5c32)C(=O)N(C)C4=O)O[C@@H]1CO | 98.3 | 96.6 | inactive | – | – | inactive | 61 | – | – | – | – | – |
| 7.5 | > 60 | 120 | 7.5 | CN[C@H]1CO[C@@H](OC[C@H]2O[C@@H](n3c4ccccc4c4c5c(c6c7ccccc7[nH]c6c43)C(=O)N(C)C5=O)[C@H](O)[C@@H](O)[C@@H]2OC)C[C@@H]1O | 36.4 | 16.6 | inactive | – | – | inactive | 29.4 | – | – | – | – | – |
| 7.5 | 7.5 | 60 | 1 | CN[C@H]1CO[C@@H](OC[C@H]2O[C@@H](n3c4c(Cl)cccc4c4c5c(c6c7ccccc7[nH]c6c43)C(=O)N(C)C5=O)[C@H](O)[C@@H](O)[C@@H]2OC)C[C@@H]1O | 27 | 10.5 | inactive | 106 | 56.8 | inactive | 20.8 | 76.4 | – | – | – | – |
